Sampled rows, rich in hits. Any-hit rate of the full collection: about 1.4%.
CHT PAM = allosteric activators of human choline transporter CHT; B-score at 10 µM; hit rate 0.49% among 310,000; AID 488977; Q9GZV3; CHT-expressing cells, membrane potential dye, choline EC20; hits give high values; LV-AA mutant CHT in HEK293 cells;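 active = initial fluorescence not abnormally high and integrated response B-score, plate-corrected, over 3 SD above library mean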
TNAP inh no acc = TNAP (human) inhibition, acceptor-free conditions; P05186; purified TNAP, CDP-star luminescence, 30 min; inhibition, % at 20 µM; hit rate 0.26% among 200,000;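 active = tissue-nonspecific alkaline phosphatase inhibition above about 50% at 20 µM in the single-dose screen, limit read from the data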
ABCB6 inh 2 = inhibitors of human ABC transporter ABCB6; Q9NP58; K562-ABCB6 porphyrin accumulation, flow cytometry, 1 h; hits give low values; fluorescence ratio to DMSO, % at 10 µM; hit rate 0.19% among 360,000;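 active = fluorescence ratio to DMSO below 75%, the collection mean minus 3 SD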;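 also: signal is porphyrin accumulated inside mitochondria; lower ratio means ABCB6 inhibition with less porphyrin fluorescence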
Target sequence (Q9NP58 whole entry, looked up): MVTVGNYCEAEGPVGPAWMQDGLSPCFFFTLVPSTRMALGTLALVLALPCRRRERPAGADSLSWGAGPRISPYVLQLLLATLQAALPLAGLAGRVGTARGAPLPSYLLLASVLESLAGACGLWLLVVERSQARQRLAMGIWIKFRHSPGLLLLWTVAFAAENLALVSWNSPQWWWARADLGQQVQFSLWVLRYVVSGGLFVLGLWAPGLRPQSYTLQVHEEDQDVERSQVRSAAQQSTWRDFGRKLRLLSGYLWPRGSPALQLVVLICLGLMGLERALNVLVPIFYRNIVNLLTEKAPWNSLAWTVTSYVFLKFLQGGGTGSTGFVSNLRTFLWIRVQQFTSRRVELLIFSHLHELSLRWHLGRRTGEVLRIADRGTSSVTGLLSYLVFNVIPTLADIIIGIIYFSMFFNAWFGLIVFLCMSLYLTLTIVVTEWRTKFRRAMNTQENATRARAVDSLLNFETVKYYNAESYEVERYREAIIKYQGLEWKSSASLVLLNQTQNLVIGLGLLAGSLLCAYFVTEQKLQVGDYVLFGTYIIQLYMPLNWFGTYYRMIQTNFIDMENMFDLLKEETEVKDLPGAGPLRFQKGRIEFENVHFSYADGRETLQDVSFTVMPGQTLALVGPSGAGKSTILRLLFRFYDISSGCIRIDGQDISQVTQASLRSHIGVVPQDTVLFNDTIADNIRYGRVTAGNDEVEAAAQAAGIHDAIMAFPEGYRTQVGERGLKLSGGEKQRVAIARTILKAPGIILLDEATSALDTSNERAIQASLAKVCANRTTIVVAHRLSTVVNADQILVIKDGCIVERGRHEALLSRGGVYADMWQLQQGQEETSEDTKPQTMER
TNAP act hiacc = increases human TNAP activity under high phosphate acceptor concentration | P05186 | purified TNAP, CDP-star luminescence, 1 M DEA, 30 min; hits give high values; 0 = EDTA background, 1 = DMSO-only activity | activation factor at 20 µM | 200,000 tested, under 10 active;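 active = activation factor at least 2 at 20 µM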
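Test system – human TNAP · Doses – 20 µM single point · Incubation – 30 min, room temperature · Signal – luminescent substrate turnover signal · Read-out basis – activation factor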
TNAP inh hiacc = blocks human TNAP under high phosphate acceptor concentration | inhibition, % at 20 µM | purified TNAP, CDP-star luminescence, 1 M DEA | hit rate 0.03% among 200,000 | P05186 | AID 1135;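 active = over 50% inhibition of tissue-nonspecific alkaline phosphatase at 20 µM in the single-dose screen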
CHT block = human CHT choline transport inhibition; Q9GZV3; CHT-expressing cells, membrane potential dye, choline response; hits give low values; B-score at 10 µM; hit rate 0.86% among 310,000; AID 488975;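 active = B-score over 3 SD under the library average, and starting fluorescence ratio not unusually high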;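 also: choline stimulus applied at its EC90 after an EC20 pre-addition; B-score computed on integrated fluorescence ratio after choline addition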
CHT inh conf = confirmation of human choline transporter CHT inhibitors; shares compounds with CHT block; CHT-expressing cells, choline membrane potential dye; LV-to-AA substituted CHT, HEK293 cells; CHT activity remaining % of control (hits give low values), % at 10 µM; hit rate 70% among 2,400; AID 493221;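 active = choline transporter activity left, mean of duplicates at 10 µM, below buffer-only control mean minus 3 SD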;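 also: depolarization triggered by choline at its EC90 following an EC20 pre-addition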
HEK293 CHT ctr = CHT inhibitor counter-screen hit in parental HEK293 cells; shares compounds with CHT block; membrane potential dye, choline response; active = decrease or increase beyond buffer ±3SD; membrane potential ratio readout (active if shifted either direction beyond buffer ±3SD; no single direction) at 10 µM; hit rate 4% among 2,400; AID 493222;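 also: parental cells lack the transporter so any hit is non-specific; ratio is peak minus trough fluorescence over baseline after EC90 choline challenge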
Numbers stand for hits; - = inactive; . = no result given.

SMILES	CHT PAM	TNAP inh no acc	ABCB6 inh 2	TNAP act hiacc	TNAP inh hiacc	CHT block	CHT inh conf	HEK293 CHT ctr
Cc1ccc(N)c(C(=O)c2ccc(Br)cc2)c1	-	-	-	-	-	-5.1	-	-
Cc1ncoc1C(=O)NCC1=C(c2ccc3ccccc3c2)C[C@@H]2CC[C@H]1N2Cc1ccco1	.	.	-	.	.	.	.	.
CN1C(=O)C(=Cc2coc3ccccc3c2=O)C(=O)N(C)C1=O	-	.	-	.	.	-	.	.
COc1cccc(C2CC3C(=O)C=CC2N3Cc2ccccc2)c1 (configuration not stated)	-	-	-	-	-	-5.3	-59%	-40
Oc1ccc(CC2CC3CCN2CC3)cc1O (configuration not stated)	-	75	-	-	-	-16	13%	-
CN(C)CC(C(=O)Cc1ccccc1)c1ccccc1 (configuration not stated)	.	.	-	.	.	.	.	.
Cc1ccc2c(c1)[C@@H]1CN(C)CC[C@@H]1N2C(=O)Nc1cccc(C(F)(F)F)c1	-	-	-	-	-	-7.2	26%	-
O=C1NC(=O)C(=Cc2coc3ccc(O)cc3c2=O)C(=O)N1	-	.	-	.	.	-6.3	60%	-
CC1CCC/C=C/C2CC(O)CC2C(O)/C=C/C(=O)O1 (configuration not stated)	-	-	-	-	-	-6.6	46%	-
C[C@]12CCC3C(CC[C@H]4C[C@@H](O)CC[C@]34C)C1C[C@@H](Br)[C@H]2O (some centres not stated)	.	.	-	.	.	.	.	.
CCOc1cc(C=C2C(=O)NC(=O)NC2=O)ccc1OS(=O)(=O)c1ccccc1	-	-	-	-	-	-7.3	36%	-
CCCCCn1c(NC(=O)c2ccco2)c(C(=O)OCC)c2nc3ccccc3nc21	-	-	-	-	-	-5.6	-	-
c1cc2n(c1)-c1c(ccc3c1OCO3)CNC2c1ccc2c(c1)OCO2 (configuration not stated)	-	-	-	-	-	-	.	.
Cc1ccccc1CCNCc1cc2cccc(C)c2[nH]c1=O	-	.	-	.	.	-8.7	18%	-
O=c1[nH]c2ccccc2n1C1CCN(C(c2cc3ccccc3o2)c2nnnn2-c2ccc3c(c2)OCCO3)CC1 (configuration not stated)	.	.	-	.	.	.	.	.
N=c1c[n+](CC23CC4CC(CC(C4)C2)C3)[n-]o1	-	-	-	-	-	-5.6	37%	-
Brc1ccc2[nH]cc(C=NN3CCCCCC3)c2c1	.	.	-	.	.	.	.	.
C/C(=N\N=C(N)N)c1ccccc1	-	.	-	.	.	-9.9	18%	-
Cc1cc(/C=C2\C(=O)NC(=O)N(Cc3ccco3)C2=O)c(C)n1-c1ccc(C(=O)O)cc1	-	.	-	.	.	-6.3	61%	-
CC1=CC(C)CC(C)OC(=O)CC(c2ccc(O)cc2)NC(=O)C(Cc2c(Br)[nH]c3ccccc23)N(C)C(=O)C(C)NC(=O)C(C)C1 (configuration not stated)	.	.	-	.	.	.	.	.
Cc1ccc2c(c1)C1CN(C)CCC1N2C(=O)CCCN1C(=O)c2cccc3cccc(c23)C1=O (configuration not stated)	-	.	-	.	.	-5.9	50%	-
COc1cc([N+](=O)[O-])c2ncccc2c1[N+](=O)[O-]	.	.	-	.	.	.	.	.
Cc1ccc2c(c1)C1CN(C)CCC1N2C(=O)Nc1cccc(C(F)(F)F)c1 (configuration not stated)	-	-	-	-	-	-5.4	23%	-
COc1ccc(-n2c(/C=C/c3ccc(O)c(O)c3)nc3ccccc3c2=O)cc1	-	.	-	.	.	-	.	.
COc1cc(C=C2C(=O)NC(=O)NC2=O)ccc1OS(=O)(=O)c1ccccc1[N+](=O)[O-]	-	.	-	.	.	-5.3	55%	-
CC1CCCCN1Cc1c[nH]c2ccccc12 (configuration not stated)	-	.	-	.	.	-5.7	-	-

Screens (PubChem BioAssay)
